Measured values as given in ChEMBL document CHEMBL4184338, “In Vitro and In Vivo Demonstration of Human-Ovarian-Cancer Necrosis through a Water-Soluble and Near-Infrared-Absorbing Chlorin” (J Med Chem, 2018).
≈ marks a conversion by molar mass, not a printed value. One block for each molecule: values may come before it. Calls of active or inactive are those of the source. The rule behind the calls is not given here.

Key:
[1] = Solubility in 25% aqueous ethanolic medium at 25 degC after 24 hrs by UV-VIS spectrometric method; type: physicochemical
Mus musculus [2] = test: Toxicity in FoxN1 nude mouse xenografted with human SKOV3 cells assessed as effect on skin around peritumoral area at 20 mg/kg, iv measured up to day 14 in presence of 100 J/cm'2 light; type: organism-based; conditions: in vivo
Outline: (§1)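 3-4 million SKOV-3 cells injected subcutaneously into the flank of 6-8 week old FoxN1 nude mice (20-25 g). At tumour volumes of about 100-150 mm3, randomised into four groups of six: untreated, light only, compound only, and compound plus light. Compound given iv at 20 mg/Kg in physiological saline. Irradiation 24 h later at 100 J/cm2, 100 mW/cm2, 600-750 nm source, under ip ketamine (60 mg/Kg)/xylazine (8 mg/Kg). Tumour volume by calipers, V=LW2/2, followed over two weeks. Tissues processed for H&E histology.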

SK-OV-3 [3] = test: Antitumor activity against human SKOV3 cells xenografted in FoxN1 nude mouse assessed as disappearance of scar at site of tumor at 20 mg/kg, iv measured up to day 14 in presence of 100 J/cm'2 light; type: functional, organism-based; outline: as §1
[4] = Drug uptake in human SKOV3 cells at 20 uM after 1 hr in presence of 200 J/cm'2 light by Hoechst 33342 staining-based confocal microscopic method; type: ADME, cell-based; conditions: sk-ov-3, 1 h
Outline: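 SKOV-3 cells on chambered glass slides incubated with 20 μM compound for 1 h. Rinsed with PBS, stained with Hoechst 33342 (1 μg/mL), imaged by confocal microscopy.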

[5] = Drug uptake in fibrous tissue cells of FoxN1 nude mouse xenografted with human SKOV3 cells at 20 mg/kg administered intratumorally measured at 12 hrs by fluorescence microscopic method; type: ADME, organism-based; conditions: in vivo, other
Outline: (§2)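 Compound injected intratumorally into SKOV-3 xenograft-bearing nude mice. Tumours biopsied 12 h after administration, then sectioned. Sections DAPI-counterstained and examined for red compound fluorescence by fluorescence microscopy.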

SK-OV-3 [6] = test: Antitumor activity against human SKOV3 cells xenografted in FoxN1 nude mouse assessed as elimination of neoplastic cells in tumor at 20 mg/kg, iv measured on day 14 in presence of 100 J/cm'2 light by hematoxylin-and-eosin staining-based assay; type: functional, organism-based; outline: as §1
[7] = Drug uptake in stromal cells of FoxN1 nude mouse xenografted with human SKOV3 cells at 20 mg/kg administered intratumorally measured at 12 hrs by fluorescence microscopic method; type: ADME, organism-based; conditions: in vivo, other; outline: as §2
Mus musculus [8] = test: Toxicity in FoxN1 nude mouse xenografted with human SKOV3 cells assessed as effect on heart morphology at 20 mg/kg, iv measured on day 14 in presence of 100 J/cm'2 light by hematoxylin-and-eosin staining-based assay; type: organism-based; conditions: in vivo; outline: as §1
[9] = Drug uptake in neoplastic tumor of FoxN1 nude mouse xenografted with human SKOV3 cells at 20 mg/kg administered intratumorally measured at 12 hrs by fluorescence microscopic method; type: ADME, organism-based, Neoplasm; conditions: in vivo, other; outline: as §2
Homo sapiens [10] = species on record: Homo sapiens; test: Disruption of F-actin organization in human SKOV3 cells at 20 uM in presence of 200 J/cm'2 light by TRITC labeled phalloidin/DAPI staining-based confocal microscopic method; type: cell-based
Outline: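 SKOV-3 cells on coverslips: untreated, 20 μM compound in the dark, or 20 μM compound plus irradiation (600-720 nm, 200 J/cm2). Fixed in 4% paraformaldehyde/PBS, permeabilised with 0.1% Triton X-100, stained with TRITC-phalloidin (1:50, 1 h). DAPI counterstain, confocal imaging.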

MCF7 = test: Phototoxicity against human MCF7 cells assessed as decrease in cell viability after 24 hrs in presence of 200 J/cm'2 light by MTT assay; type: functional, cell-based; conditions: MCF7, light or radiation study
Outline: (§3)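 Cell lines given varied compound concentrations, then irradiated (600-750 nm source, 200 J/cm2 at 50 mW/cm2) or kept dark. Viability by MTT at 24 h after treatment; IC50 from the dose-response. Three independent experiments averaged.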

Homo sapiens [11] = species on record: Homo sapiens; test: Binding affinity to F-actin in human SKOV3 cells at 20 uM after 1 hr in presence of 200 J/cm'2 light by TRITC labeled phalloidin/DAPI staining-based confocal microscopic method
SK-OV-3 [12] = test: Antitumor activity against human SKOV3 cells xenografted in FoxN1 nude mouse assessed as decrease in tumor volume at 20 mg/kg, iv measured up to day 14 in presence of 100 J/cm'2 light; type: functional, organism-based; outline: as §1
MDA-MB-231 = test: Phototoxicity against human MDA-MB-231 cells assessed as decrease in cell viability after 24 hrs in presence of 200 J/cm'2 light by MTT assay; type: functional, cell-based; conditions: MDA-MB-231, light or radiation study; outline: as §3
[13] = Dark toxicity in human SKOV3 cells assessed as alteration in cell morphology by phase-contrast microscopic method; type: cell-based; conditions: sk-ov-3
Outline: (§4)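 SKOV-3 cells given compound, kept dark or irradiated (200 J/cm2, 50 mW/cm2). Morphology examined by phase-contrast microscopy (100X).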

SK-OV-3 [14] = test: Phototoxicity in human SKOV3 cells assessed as alteration in cell morphology in presence of 200 J/cm'2 light by phase-contrast microscopic method; type: functional, cell-based; outline: as §4
SK-OV-3 [15] = test: Cell cycle arrest in human SKOV3 cells assessed as accumulation at sub-G1 phase at 20 uM after 24 hrs in presence of 200 J/cm'2 light by propidium iodide staining-based flow cytometric method (reference value: 7%); type: functional
Mus musculus [16] = test: Toxicity in FoxN1 nude mouse xenografted with human SKOV3 cells assessed as effect on lung morphology at 20 mg/kg, iv measured on day 14 in presence of 100 J/cm'2 light by hematoxylin-and-eosin staining-based assay; type: organism-based; conditions: in vivo; outline: as §1
[17] = Induction of singlet oxygen generation in methanol at 3 uM in presence of light by DPBF-based chemical trapping method; type: functional
Mus musculus [18] = test: Toxicity in FoxN1 nude mouse xenografted with human SKOV3 cells assessed as effect on liver morphology at 20 mg/kg, iv measured on day 14 in presence of 100 J/cm'2 light by hematoxylin-and-eosin staining-based assay; type: organism-based; conditions: in vivo; outline: as §1
SK-OV-3 [19] = test: Induction of necrosis in human SKOV3 cells at 20 uM in presence of 200 J/cm'2 light by propidium iodide staining-based flow cytometric method (reference value: 7.45%); type: functional
Outline: (§5)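 Unfixed SKOV-3 cells given 20 μM compound, with or without light (600-720 nm, 200 J/cm2). Harvested, PBS-washed, stained with propidium iodide (10 μg/mL) for 20 min. PI-positive membrane-damaged fraction measured by flow cytometry.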

Mus musculus [20] = test: Toxicity in FoxN1 nude mouse xenografted with human SKOV3 cells assessed as effect on spleen morphology at 20 mg/kg, iv measured on day 14 in presence of 100 J/cm'2 light by hematoxylin-and-eosin staining-based assay; type: organism-based; conditions: in vivo; outline: as §1
SK-OV-3 [21] = test: Cell cycle arrest in human SKOV3 cells assessed as accumulation at sub-G1 phase at 20 uM after 12 hrs in absence of light by propidium iodide staining-based flow cytometric method (reference value: 2.2%); conditions: sk-ov-3, 12 h
SK-OV-3 [22] = test: Phototoxicity against human SKOV3 cells assessed as decrease in cell viability after 24 hrs in presence of 200 J/cm'2 light by MTT assay; type: functional, cell-based; outline: as §3
Mus musculus [23] = test: Toxicity in FoxN1 nude mouse xenografted with human SKOV3 cells assessed as effect on kidney morphology at 20 mg/kg, iv measured on day 14 in presence of 100 J/cm'2 light by hematoxylin-and-eosin staining-based assay; type: organism-based; conditions: in vivo; outline: as §1
[24] = Photostability of compound; type: physicochemical
SK-OV-3 [25] = test: Induction of reactive oxygen species formation in human SKOV3 cells at 20 uM in presence of 200 J/cm'2 light by CM-H2DCFDA probe-based flow cytometric method (reference value: <1%); type: functional
SK-OV-3 [26] = test: Cell cycle arrest in human SKOV3 cells assessed as accumulation at sub-G1 phase at 20 uM after 12 hrs in presence of 200 J/cm'2 light by propidium iodide staining-based flow cytometric method (reference value: 7%); type: functional
SK-OV-3 [27] = test: Disruption of mitochondrial membrane potential in human SKOV3 cells at 20 uM in presence of 200 J/cm'2 light by MitoTracker Red probe/Hoechst 33342 staining-based confocal microscopic method; type: functional, cell-based
Outline: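 Control SKOV-3 cells and cells after photodynamic treatment (20 μM compound, 600-720 nm, 200 J/cm2) loaded with 200 nM MitoTracker Red CMXRos, 30 min at 37 °C. Formaldehyde-fixed, nuclear counterstain, confocal microscopy.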

SK-OV-3 [28] = test: Induction of necrosis in human SKOV3 cells at 20 uM in absence of light by propidium iodide staining-based flow cytometric method (reference value: 7.03%); type: cell-based; conditions: sk-ov-3, 20 µM; outline: as §5
SK-OV-3 [29] = test: Induction of reactive oxygen species formation in human SKOV3 cells at 20 uM in presence of 200 J/cm'2 light by CM-H2DCFDA probe-based confocal microscopic method; type: functional, cell-based
SK-OV-3 [30] = test: Induction of reactive oxygen species formation in human SKOV3 cells at 20 uM in absence of light by CM-H2DCFDA probe-based confocal microscopic method; type: cell-based; conditions: sk-ov-3, 20 µM
[31] = Drug uptake in mitochondria of human SKOV3 cells at 20 uM after 1 hr in presence of 200 J/cm'2 light by MitoTracker Red probe/Hoechst 33342 staining-based confocal microscopic method; type: ADME; conditions: sk-ov-3, 1 h
IMR-32 = test: Phototoxicity against human IMR32 cells assessed as decrease in cell viability after 24 hrs in presence of 200 J/cm'2 light by MTT assay; type: functional, cell-based; conditions: IMR-32, light or radiation study; outline: as §3

solubility at 24 h [1]: 600 µM (≈ 408 µg/mL)
Compound: Oc1cccc(-c2c3nc(c(-c4cccc(O)c4)c4ccc([nH]4)c(-c4cccc(O)c4)c4nc(c(-c5cccc(O)c5)c5ccc2[nH]5)CC4)C=C3)c1 [TEMOPORFIN]

Drug uptake [4]: Active
Drug uptake [5]: Not Active
Drug uptake [7]: Not Active
Drug uptake [9]: Active
solubility at 24 h [1]: 3640 µM (≈ 2710 µg/mL)
Activity (SK-OV-3 [21]): 1%
Stability [24]: Stable
Drug uptake [31]: Active
Compound: Oc1ccc(-c2c3nc(c(-c4ccc(O)c(O)c4)c4ccc([nH]4)c(-c4ccc(O)c(O)c4)c4nc(c(-c5ccc(O)c(O)c5)c5ccc2[nH]5)CC4)C=C3)cc1O
Activity (Mus musculus [2]): Non-Toxic
Activity (SK-OV-3 [3]): Active
Activity (SK-OV-3 [6]): Active
Activity (Mus musculus [8]): Non-Toxic
Activity (Homo sapiens [10]): Active
IC50 (MCF7): 4.4 µM
Activity (Homo sapiens [11]): Active
Activity (SK-OV-3 [12]): Active
IC50 (MDA-MB-231): 6.1 µM
Activity [13]: Non-Toxic
Activity (SK-OV-3 [14]): Active
Activity (SK-OV-3 [15]): 76.7%
Activity (Mus musculus [16]): Non-Toxic
Activity [17]: 80%
Activity (Mus musculus [18]): Non-Toxic
Activity (SK-OV-3 [19]): 79.48%
Activity (Mus musculus [20]): Non-Toxic
Activity (SK-OV-3 [22]): Dose-dependent effect
IC50 (SK-OV-3 [22]; SK-OV-3, light or radiation study): 11.2 µM
Activity (Mus musculus [23]): Non-Toxic
Activity (SK-OV-3 [25]): 73%
Activity (SK-OV-3 [26]): 59.6%
Activity (SK-OV-3 [27]): Active
Activity (SK-OV-3 [28]): 8.98%
Activity (SK-OV-3 [29]): Active
Activity (SK-OV-3 [30]): Non-Toxic
IC50 (IMR-32): 3.5 µM
